The subject of data set [1] is Rattus norvegicus. Description: Anti-inflammatory activity in carrageenan-induced paw edema Wistar rat model assessed as swelling thickness of paw at 5 mg/kg, po measured after 1 hr by digital vernier caliper (reference value: 8.47 +/- 0.25 millimeter). Format: functional. (In the carrageenan paw model, swelling and tenderness develop within hours.)
The test system of data set [2] is Rattus norvegicus. The experiment in a line: Anti-inflammatory activity in carrageenan-induced paw edema Wistar rat model assessed as swelling thickness of paw at 10 mg/kg, po measured after 2 hrs by digital vernier caliper (reference value: 8.65 +/- 0.53 millimeter). The format is functional.
Data set [3] relates to Rattus norvegicus. Description: Anti-inflammatory activity in carrageenan-induced paw edema Wistar rat model assessed as swelling thickness of paw at 5 mg/kg, po measured after 3 hrs by digital vernier caliper (reference value: 8.56 +/- 0.45 millimeter). Format: functional.
Data set [4] deals with Rattus norvegicus. Description: Anti-inflammatory activity in carrageenan-induced paw edema Wistar rat model assessed as swelling thickness of paw at 10 mg/kg, po measured after 4 hrs by digital vernier caliper (reference value: 8.36 +/- 0.78 millimeter). The format is functional.
The subject of data set [5] is Rattus norvegicus. The experiment in a line: Anti-inflammatory activity in carrageenan-induced paw edema Wistar rat model assessed as swelling thickness of paw at 5 mg/kg, po measured after 5 hrs by digital vernier caliper (reference value: 8.47 +/- 0.32 millimeter). Format: functional.
The subject of data set [6] is Rattus norvegicus. The experiment in a line: Anti-inflammatory activity in carrageenan-induced paw edema Wistar rat model assessed as swelling thickness of paw at 5 mg/kg, po measured after 6 hrs by digital vernier caliper (reference value: 8.33 +/- 0.42 millimeter). Format: functional.
For data set [7], the system named is Rattus norvegicus. Description: Anti-inflammatory activity in carrageenan-induced paw edema Wistar rat model assessed as swelling thickness of paw at 20 mg/kg, po measured after 6 hrs by digital vernier caliper (reference value: 8.33 +/- 0.42 millimeter). Format: functional.
The subject of data set [8] is Rattus norvegicus. Description: Anti-inflammatory activity in carrageenan-induced paw edema Wistar rat model assessed as decrease in TNF-alpha level in paw tissue at 5 to 20 mg/kg, po measured for 6 hrs by ELISA. The format is functional, organism-based. The note with it: dose 5-20 mg/kg. An outline of the steps: (§1)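 Paw tissue taken from carrageenan-edema rats dosed orally at 5, 10 or 20 mg kg−1. Tissue rinsed in PBS pH 7.4, minced, homogenized, filtered and centrifuged at 2000 rpm for 20 min at 4 °C. Supernatant assayed by ELISA for PGE2, IL-6, TNF-α and IL-10. Data as mean ± SD.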

In data set [9] the test system is Rattus norvegicus. Description: Anti-inflammatory activity in carrageenan-induced paw edema Wistar rat model assessed as increase in IL-10 level in paw tissue at 5 to 20 mg/kg, po measured for 6 hrs by ELISA. Format: functional, organism-based. The note with it: dose 5-20 mg/kg. An outline of the steps:
as §1

Data set [10] has as its system Rattus norvegicus. The experiment in a line: Anti-inflammatory activity in arachidonic acid-induced paw edema Wistar rat model assessed as swelling thickness of paw at 5 mg/kg, po measured after 1 hr by digital vernier caliper (reference value: 6.51 +/- 0.37 millimeter). The format is functional.
Data set [11] is described as follows: Toxicity in fasting Wistar rat assessed as ulcer score at 10 mg/kg, po via gavage treated for 3 days consecutively by H and E staining based analysis (reference value: 0). The format is organism-based. The note with it: in vivo, 72 h, time 3 day. An outline of the steps: (§2)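 Fasted rats, n = 6/group, gavaged once daily for 3 days in 0.3% Na CMC (vehicle control 0.3% CMC); killed under anaesthesia 6 h after day-3 dose; stomachs saline-washed, mucosa examined with hand lens; ulcer score, index and % ulceration by reported scoring; some stomachs formalin-fixed, H&E stained.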

The nature of data set [12]: Toxicity in fasting Wistar rat assessed as ulcer index at 5 mg/kg, po via gavage treated for 3 days consecutively by H and E staining based analysis (reference value: 0). The note with it: in vivo, 72 h, time 3 day. The format is organism-based. Summed up: as §2
A short description of data set [13]: Toxicity in fasting Wistar rat assessed as ulceration at 5 mg/kg, po via gavage treated for 3 days consecutively by H and E staining based analysis (reference value: 0 %). The format is organism-based. The note with it: in vivo, 72 h, time 3 day. An outline of the steps:
as §2

Data set [14] has as its system Gastric mucosa. Description: Antioxidant activity in gastric mucosal tissue in Wistar rat assessed as increase in GSH level at 20 mg/kg, po. The format is functional, organism-based. Summed up:
(§3)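 Fasted rats (n = 6/group) gavaged once daily for 3 days in 0.3% Na CMC and sacrificed 6 h after the final dose. Randomly chosen stomachs homogenized in cold PBS pH 7.4 and centrifuged at 1000 rpm for 10 min at 4 °C. Supernatant protein measured by Bradford assay; GSH and nitrate then measured by reported methods.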

Data set [15] deals with Gastric mucosa. The experiment in a line: Antioxidant activity in gastric mucosal tissue in Wistar rat assessed as decrease in nitrite level at 20 mg/kg, po. Format: functional, organism-based. Summed up: as §3
A short description of data set [16]: Toxicity in Wistar rat assessed as change in serum AST level at 20 mg/kg, po. The format is organism-based. The note with it: in vivo. Summed up: (§4)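 Rats dosed orally in 0.3% Na CMC; retro-orbital blood clotted at room temperature, serum separated at 2000 rpm, 20 min, 4 °C; ALT, AST, creatinine and urea by commercial kits; n = 6 per group, mean ± SD; Tukey test after repeated-measures one-way ANOVA.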

Data set [17] can be described thus: Toxicity in Wistar rat assessed as change in serum creatinine level at 20 mg/kg, po. The note with it: in vivo. Format: organism-based. An outline of the steps: as §4
Data set [18] in a line: Toxicity in Wistar rat assessed as change in serum urea level at 20 mg/kg, po. The format is organism-based. The note with it: in vivo. An outline of the steps:
as §4

For data set [19], the system named is Rattus norvegicus. The experiment in a line: Cardio-protective activity in ISO-treated Wistar rat assessed as decrease in serum LDH level at 20 mg/kg, po. Format: functional, organism-based. Summed up:
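Rats (n = 6/group) given ISO 100 mg kg−1 s.c., then oral test compound in 0.3% CMC; vehicle controls. Retro-orbital blood, serum separated at 4000 rpm, 4 °C, 10 min; LDH and CK-MB by commercial kits; mean ± SD.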

Data set [20] has as its system Rattus norvegicus. The experiment in a line: Cardio-protective activity in ISO-treated Wistar rat assessed as decrease in serum cTn-I level at 20 mg/kg, po by ELISA. Format: functional, organism-based. An outline of the steps:
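ISO 100 mg kg−1 s.c. rat model, oral treatment after ISO, n = 6 per group; serum from retro-orbital blood (4000 rpm, 4 °C, 10 min); cTn-I by commercial kit; mean ± SD.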
Background: An ELISA detects its analyte on a solid surface through an enzyme-linked reagent.

Data set [21] deals with Rattus norvegicus. Description: Analgesic activity in acetic acid-induced pain Wistar rat model assessed as number of writhing at 20 mg/kg, po pretreated for 30 mins followed by acetic acid treatment measured for 30 mins by writhing test (reference value: 40.33 +/- 3.01). The format is functional. The note with it: 0.5 h.

The source made the active and inactive calls. The rule behind the calls is not given here.

Take `Clc1ccc(-c2nnc(CN3CCN(C(c4ccccc4)c4ccc(Cl)cc4)CC3)o2)cc1` (configuration not stated): the Activity in the data set with Rattus norvegicus [1] stood at 6.18 mm; with Rattus norvegicus [2], 3.96 mm; in the data set on Rattus norvegicus [3] it was 4.67 mm; in the data set on Rattus norvegicus [4], 3.32 mm; in the data set with Rattus norvegicus [5], 3.98 mm; with Rattus norvegicus [6] it was 4.14 mm. In addition, the Activity in the data set with Rattus norvegicus [7] is given as 3.41 mm; with Rattus norvegicus [10] it was 2.86 mm; in [11], 0.02; in data set [13], 0%; in data set [16], “Non-toxic”; in [17], “Non-toxic”. The values for the Activity entry (in [18]; with Rattus norvegicus [21]) were “Non-toxic” and 17.83, respectively. The result in the data set on Rattus norvegicus [8], with Rattus norvegicus [9], with Gastric mucosa [14], with Gastric mucosa [15], with Rattus norvegicus [19] and in the data set with Rattus norvegicus [20] was Active. Also, the UI in [12] came out at 0.

Take `O=[N+]([O-])c1ccc(-c2nnc(CN3CCN(C(c4ccccc4)c4ccc(Cl)cc4)CC3)o2)cc1` (configuration not stated): the Activity turned out to be 5.74 mm with Rattus norvegicus [1]; 4.55 mm with Rattus norvegicus [2]; 4.87 mm in the data set with Rattus norvegicus [3]; 3.88 mm with Rattus norvegicus [4]; 4.22 mm with Rattus norvegicus [5]; 4.14 mm with Rattus norvegicus [6]. Further, the Activity is on record as 3.91 mm in the data set on Rattus norvegicus [7]; 2.92 mm with Rattus norvegicus [10]; 0.031 in data set [11]; 0.667% in data set [13]; “Non-toxic” in data set [16]; “Non-toxic” in data set [17]. For the same molecule, the Activity result in data set [18] was “Non-toxic”; with Rattus norvegicus [21] it was 20.33. The outcome in the data set with Rattus norvegicus [8], in the data set with Rattus norvegicus [9], in the data set on Gastric mucosa [14], with Gastric mucosa [15], in the data set with Rattus norvegicus [19] and in the data set with Rattus norvegicus [20] was Active. In addition, the UI in [12] is recorded as 1.041.

For the origin of these results see ChEMBL document CHEMBL6134766, “Design, synthesis, and evaluation of benzhydrylpiperazine-based novel dual COX-2/5-LOX inhibitors with anti-inflammatory and anti-cancer activity” (RSC Med Chem, 2025).
